Test results as given in ChEMBL document CHEMBL1649280, “Activity of the novel peptide arminin against multiresistant human pathogens shows the considerable potential of phylogenetically ancient organisms as drug sources” (Antimicrob Agents Chemother, 2009).
Calls of active or inactive are those of the source. No cut-off for these calls is given here.

How the values were obtained:
Staphylococcus aureus [1] = experiment: Antibacterial activity against Staphylococcus aureus ATCC 12600 after 2 hrs; assay type: functional
Escherichia coli [2] = experiment: Antibacterial activity against Escherichia coli DH5alpha after 2 hrs; assay type: functional, DH5[alpha]
Priestia megaterium [3] = experiment: Antibacterial activity against Bacillus megaterium ATCC 14581 after 2 hrs; assay type: functional
Staphylococcus aureus [4] = experiment: Antibacterial activity against methicillin-resistant Staphylococcus aureus ATCC 33393 after 2 hrs; assay type: functional
Staphylococcus aureus [5] = experiment: Antibacterial activity against methicillin-resistant Staphylococcus aureus ATCC 43300 after 2 hrs; assay type: functional
Staphylococcus aureus [6] = experiment: Antibacterial activity against methicillin-resistant Staphylococcus aureus 344 after 2 hrs; assay type: functional
Staphylococcus aureus [7] = experiment: Antibacterial activity against methicillin-resistant Staphylococcus aureus 358 after 2 hrs; assay type: functional
Enterococcus faecalis = experiment: Antibacterial activity against vancomycin-resistant Enterococcus faecalis ATCC 51299 after 2 hrs; assay type: functional
Klebsiella pneumoniae [8] = experiment: Antibacterial activity against vancomycin-resistant ESBL-producing Klebsiella pneumoniae ATCC 700603 after 2 hrs; assay type: functional
Klebsiella pneumoniae [9] = experiment: Antibacterial activity against vancomycin-resistant ESBL-producing Klebsiella pneumoniae GF1 after 2 hrs; assay type: functional
Klebsiella pneumoniae [10] = experiment: Antibacterial activity against vancomycin-resistant ESBL-producing Klebsiella pneumoniae GF7 after 2 hrs; assay type: functional
Escherichia coli [11] = experiment: Antibacterial activity against vancomycin-resistant ESBL-producing Escherichia coli E4 after 2 hrs; assay type: functional
Escherichia coli [12] = experiment: Antibacterial activity against vancomycin-resistant ESBL-producing Escherichia coli E9 after 2 hrs; assay type: functional
Escherichia coli [13] = experiment: Antibacterial activity against Escherichia coli DH5alpha by microdilution susceptibility assay in presence of 75 mM of sodium chloride; assay type: functional, DH5[alpha]
Summary of the method: (§1)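 Microdilution susceptibility assay in 10 mM sodium phosphate buffer, pH 7.4, with NaCl at 0, 75, 150 or 200 mM. Activity is expressed relative to the activity in buffer without NaCl, which is set to 1. Values are means with standard deviations of two independent experiments, each run in duplicate.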

Staphylococcus aureus [14] = experiment: Antibacterial activity against Staphylococcus aureus ATCC 12600 by microdilution susceptibility assay in presence of 75 mM of sodium chloride; assay type: functional; summary of the method: as §1
Priestia megaterium [15] = experiment: Antibacterial activity against Bacillus megaterium ATCC 14581 by microdilution susceptibility assay in presence of 75 mM of sodium chloride; assay type: functional; summary of the method: as §1
Escherichia coli [16] = experiment: Antibacterial activity against Escherichia coli DH5alpha by microdilution susceptibility assay in presence of 200 mM of sodium chloride; assay type: functional, organism-based; conditions: DH5[alpha]
Summary of the method: (§2)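 Microdilution susceptibility assay in 10 mM sodium phosphate pH 7.4 with 0, 75, 150 or 200 mM NaCl. Activity relative to 0 mM NaCl (set to 1). Mean with standard deviation of two independent experiments, each in duplicate.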

Staphylococcus aureus [17] = experiment: Antibacterial activity against Staphylococcus aureus ATCC 12600 by microdilution susceptibility assay in presence of 200 mM of sodium chloride; assay type: functional, organism-based; summary of the method: as §2
Priestia megaterium [18] = experiment: Antibacterial activity against Bacillus megaterium ATCC 14581 by microdilution susceptibility assay in presence of 200 mM of sodium chloride; assay type: functional, organism-based; summary of the method: as §2
[19] = Toxicity in human RBC assessed as hemolysis at 250 uM after 1 hr; assay type: cell-based; conditions: erythrocyte
Summary of the method: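 Human red blood cells were exposed to peptide serially diluted twofold from 250 μM in 50 mM sodium phosphate-150 mM NaCl, pH 7.4, for 1 h. Distilled water gave maximal lysis; buffer with peptide solvent gave spontaneous lysis. Absorbance of diluted supernatants was read at 405 nm. Values are means of two independent experiments, each in duplicate.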

Staphylococcus aureus [20] = experiment: Antibacterial activity against Staphylococcus aureus ATCC 12600 assessed as destruction and detachment of peripheral cell wall at 410 uM after 1.5 hrs by transmission electron microscopy; assay type: functional, organism-based
Summary of the method: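 S. aureus grown to OD₆₀₀ 0.1, washed twice in 10 mM sodium phosphate pH 7.4 with 1% tryptic soy broth, concentrated to OD₆₀₀ 3.0 (~10⁸ bacteria/ml). Incubated with peptide at 41 or 410 μM for 1.5 h at 37°C with rocking; solvent-only control. CFU plated as growth check. Rest fixed 2 h 1:1 with 10% glutaraldehyde, examined by transmission electron microscopy.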

Staphylococcus aureus [21] = experiment: Antibacterial activity against methicillin-resistant Staphylococcus aureus after 2 hrs
Enterococcus faecium [22] = experiment: Antibacterial activity against vancomycin-resistant Enterococcus faecium 354 after 2 hrs
Enterococcus faecium [23] = experiment: Antibacterial activity against vancomycin-resistant Enterococcus faecium 356 after 2 hrs
Enterococcus faecium [24] = experiment: Antibacterial activity against vancomycin-resistant Enterococcus faecium G70 after 2 hrs
Enterococcus faecium [25] = experiment: Antibacterial activity against vancomycin-resistant Enterococcus faecium G71 after 2 hrs

H-KPWRFRRAIRRVRWRKVAPYIPFVVKTVGKK-OH
LD90 (Staphylococcus aureus [1]): 0.05 µM | MBC (Staphylococcus aureus [1]; Staphylococcus aureus, ATCC 12600, 2 h): 0.4 µM | LD90 (Escherichia coli [2]): 0.1 µM | MBC (Escherichia coli [2]; Escherichia coli, DH5[alpha], 2 h): 0.2 µM | LD90 (Priestia megaterium [3]): 0.01 µM | MBC (Priestia megaterium [3]; Priestia megaterium, ATCC 14581, 2 h): 0.1 µM | LD90 (Staphylococcus aureus [4]): 0.2 µM | MBC (Staphylococcus aureus [4]; Staphylococcus aureus, ATCC 33393, 2 h): 0.4 µM | LD90 (Staphylococcus aureus [5]): 0.2 µM | MBC (Staphylococcus aureus [5]; Staphylococcus aureus, ATCC 43300, 2 h): 0.4 µM | LD90 (Staphylococcus aureus [6]): 0.2 µM | MBC (Staphylococcus aureus [6]; Staphylococcus aureus, 344, 2 h): 0.8 µM | LD90 (Staphylococcus aureus [7]): 0.2 µM | MBC (Staphylococcus aureus [7]; Staphylococcus aureus, 358, 2 h): 0.4 µM | LD90 (Enterococcus faecalis): 0.8 µM | MBC (Enterococcus faecalis; Enterococcus faecalis, ATCC 51299, 2 h): 1.6 µM | LD90 (Klebsiella pneumoniae [8]): 0.2 µM | MBC (Klebsiella pneumoniae [8]; Klebsiella pneumoniae, ATCC 700603, 2 h): 0.8 µM | LD90 (Klebsiella pneumoniae [9]): 0.2 µM | MBC (Klebsiella pneumoniae [9]; Klebsiella pneumoniae, GF1, 2 h): 0.4 µM | LD90 (Klebsiella pneumoniae [10]): 0.2 µM | MBC (Klebsiella pneumoniae [10]; Klebsiella pneumoniae, GF7, 2 h): 0.4 µM | LD90 (Escherichia coli [11]): 0.1 µM | MBC (Escherichia coli [11]; Escherichia coli, E4, 2 h): 0.4 µM | LD90 (Escherichia coli [12]): 0.05 µM | MBC (Escherichia coli [12]; Escherichia coli, E9, 2 h): 0.2 µM | fold change (FC) (Escherichia coli [13]): 2 | fold change (FC) (Staphylococcus aureus [14]): 4 | fold change (FC) (Priestia megaterium [15]): 4 | Activity (Escherichia coli [16]): Active | Activity (Staphylococcus aureus [17]): Active | Activity (Priestia megaterium [18]): Active | Activity [19]: Non-toxic | Activity (Staphylococcus aureus [20]): Active | LD90 (Staphylococcus aureus [21]): 0.2 µM | MBC (Staphylococcus aureus [21]; Staphylococcus aureus, 2 h): 0.8 µM | LD90 (Enterococcus faecium [22]): 0.2 µM | MBC (Enterococcus faecium [22]; Enterococcus faecium, 354, 2 h): 0.4 µM | LD90 (Enterococcus faecium [23]): 0.2 µM | MBC (Enterococcus faecium [23]; Enterococcus faecium, 356, 2 h): 0.8 µM | LD90 (Enterococcus faecium [24]): 0.2 µM | MBC (Enterococcus faecium [24]; Enterococcus faecium, G70, 2 h): 0.4 µM | LD90 (Enterococcus faecium [25]): 0.2 µM | MBC (Enterococcus faecium [25]; Enterococcus faecium, G71, 2 h): 0.4 µM
